Data on 13 compounds can be found in ChEMBL document CHEMBL4819017 (Eur J Med Chem, 2021).

Structures are written as SMILES. Several values for one entry are separate records, joined by “and”; a condition that tells them apart may be missing. Equal entries are not always repeated. A value given as a limit tells only on which side of the number the result lay.

The target of experiment [1] is Voltage-gated inwardly rectifying potassium channel KCNH2 (Homo sapiens, UniProt Q12809). As to the kind of experiment: Inhibition of human ERG by fluorescence polarization assay. The method, boiled down:
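Predictor h-ERG membrane preparations (sonicated) incubated with test compound dilutions and fluorescent tracer (working 4X tracer at 4 nM) at room temperature for ≥1 h. Read-out by fluorescence polarization, ex 530/25, em 590/35.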

For experiment [2], the target named is Serine/threonine-protein kinase mTOR (Homo sapiens, UniProt P42345). Description: Inhibition of recombinant human GST tagged mTOR (1360 to 2549 residues) expressed in baculovirus expression system measured by LanthaScreen assay. An outline of the steps:
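mTOR inhibition measured by LanthaScreen assay; IC50 values average two independent experiments.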

Experiment [3] concerns the target Phosphatidylinositol 4,5-bisphosphate 3-kinase catalytic subunit alpha isoform (Homo sapiens, UniProt P42336). Description: Inhibition of human full length p110alpha (1 to 1068 residues) expressed in baculovirus-infected Sf21 cells by ADP-Hunter Plus assay.
Experiment [4] is filed under the species Homo sapiens. Description: Selectivity ratio of IC50 for recombinant human GST tagged mTOR (1360 to 2549 residues) expressed in baculovirus expression system to IC50 for human full length p110alpha (1 to 1068 residues) expressed in baculovirus-infected Sf21 cells. The method, boiled down:
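mTOR activity measured by LanthaScreen assay. PI3K-α activity measured by ADP Hunter Plus (ADP accumulation, fluorescence ex 544/em 580 nm), normalized to no-compound control and fitted to a sigmoid dose-response curve. IC50s are the average of two independent experiments. Ratio is mTOR IC50 over PI3K-α IC50.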

Experiment [5] in a line: Inhibition of PI3K/mTOR in human U2OS cells assessed as inhibition of AKT1 phosphorylation at Ser473 residue by C-ELISA. It counts as cell-based. The method, boiled down: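 U2OS osteosarcoma cells grown in 0.1% FBS and serum-stimulated. Endogenous phospho-AKT1 Ser473 quantified by cell-based ELISA with chemiluminescent substrate. Signal plotted against inhibitor concentration and fitted to a sigmoid dose-response curve.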

Voltage-gated inwardly rectifying potassium channel KCNH2, sequence (Q12809 whole entry): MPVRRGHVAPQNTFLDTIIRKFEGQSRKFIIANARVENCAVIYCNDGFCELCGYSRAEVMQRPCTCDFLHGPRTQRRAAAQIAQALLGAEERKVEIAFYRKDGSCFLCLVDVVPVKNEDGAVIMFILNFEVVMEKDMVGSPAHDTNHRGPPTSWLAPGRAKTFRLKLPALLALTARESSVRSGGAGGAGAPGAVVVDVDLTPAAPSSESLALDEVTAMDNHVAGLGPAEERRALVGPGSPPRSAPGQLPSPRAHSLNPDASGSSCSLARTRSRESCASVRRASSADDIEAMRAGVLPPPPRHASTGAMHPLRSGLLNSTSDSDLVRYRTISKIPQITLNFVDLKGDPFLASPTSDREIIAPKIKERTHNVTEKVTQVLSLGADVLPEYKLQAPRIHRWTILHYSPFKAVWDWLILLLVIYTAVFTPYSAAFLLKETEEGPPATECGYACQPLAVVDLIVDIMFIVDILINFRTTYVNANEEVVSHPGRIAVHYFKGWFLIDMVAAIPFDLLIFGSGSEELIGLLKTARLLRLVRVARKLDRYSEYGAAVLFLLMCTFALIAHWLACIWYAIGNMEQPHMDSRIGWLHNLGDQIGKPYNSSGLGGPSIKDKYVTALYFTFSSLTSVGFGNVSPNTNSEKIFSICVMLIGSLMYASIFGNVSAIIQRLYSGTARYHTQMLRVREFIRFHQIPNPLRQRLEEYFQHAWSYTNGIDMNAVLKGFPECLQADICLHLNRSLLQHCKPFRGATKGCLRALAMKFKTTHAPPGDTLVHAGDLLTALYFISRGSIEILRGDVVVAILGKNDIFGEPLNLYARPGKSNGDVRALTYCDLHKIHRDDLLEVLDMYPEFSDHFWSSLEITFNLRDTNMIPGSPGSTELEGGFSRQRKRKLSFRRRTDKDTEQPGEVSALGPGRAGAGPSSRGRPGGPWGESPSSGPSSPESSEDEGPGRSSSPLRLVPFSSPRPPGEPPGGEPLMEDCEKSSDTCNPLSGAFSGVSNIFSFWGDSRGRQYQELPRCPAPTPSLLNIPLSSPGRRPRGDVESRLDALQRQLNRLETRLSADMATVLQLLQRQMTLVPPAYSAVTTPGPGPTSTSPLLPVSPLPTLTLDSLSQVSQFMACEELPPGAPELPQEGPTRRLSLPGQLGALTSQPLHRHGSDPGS
Phosphatidylinositol 4,5-bisphosphate 3-kinase catalytic subunit alpha isoform, sequence (P42336 whole entry, the tested form may be a part, canonical isoform): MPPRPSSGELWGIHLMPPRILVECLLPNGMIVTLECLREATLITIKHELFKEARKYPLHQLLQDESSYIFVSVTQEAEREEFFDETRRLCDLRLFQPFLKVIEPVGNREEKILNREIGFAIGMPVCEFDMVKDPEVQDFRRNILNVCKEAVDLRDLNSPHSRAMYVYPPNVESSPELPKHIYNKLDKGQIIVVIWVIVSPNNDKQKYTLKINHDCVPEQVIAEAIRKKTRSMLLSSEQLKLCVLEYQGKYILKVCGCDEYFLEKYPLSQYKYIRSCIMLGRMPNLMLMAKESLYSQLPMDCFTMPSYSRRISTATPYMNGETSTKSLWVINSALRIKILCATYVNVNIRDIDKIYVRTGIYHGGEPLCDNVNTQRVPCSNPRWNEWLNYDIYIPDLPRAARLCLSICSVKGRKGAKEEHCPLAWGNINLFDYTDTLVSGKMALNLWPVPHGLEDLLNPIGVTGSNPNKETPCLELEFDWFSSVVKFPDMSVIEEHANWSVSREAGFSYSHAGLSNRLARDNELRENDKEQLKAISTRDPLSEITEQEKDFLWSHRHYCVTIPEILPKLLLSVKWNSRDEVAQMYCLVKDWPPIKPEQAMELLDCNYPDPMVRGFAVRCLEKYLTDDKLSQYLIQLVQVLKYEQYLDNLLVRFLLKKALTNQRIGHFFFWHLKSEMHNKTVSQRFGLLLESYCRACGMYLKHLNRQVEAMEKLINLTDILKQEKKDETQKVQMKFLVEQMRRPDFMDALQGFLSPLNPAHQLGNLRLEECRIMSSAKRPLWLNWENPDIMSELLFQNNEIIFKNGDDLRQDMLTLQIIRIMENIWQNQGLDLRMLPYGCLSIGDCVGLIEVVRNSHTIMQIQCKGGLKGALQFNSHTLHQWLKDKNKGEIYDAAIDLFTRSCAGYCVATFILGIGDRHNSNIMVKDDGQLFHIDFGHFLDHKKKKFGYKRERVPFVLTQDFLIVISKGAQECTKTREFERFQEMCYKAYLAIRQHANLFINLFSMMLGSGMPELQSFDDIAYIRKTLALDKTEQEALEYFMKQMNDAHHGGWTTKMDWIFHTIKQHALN

As to `COc1ncc2cc1NS(=O)(=O)c1cccc(c1)C(=O)NCc1cc(ccn1)-c1ccnc3ccc-2cc13`, the IC50 was over 30000 nM in experiment [1]; 122 nM and 72.2 nM in experiment [2]; 6.1 nM in experiment [3].
`COc1ncc2cc1NS(=O)(=O)c1cccc(c1)C(=O)NCc1cncc(c1)-c1ncnc3sc-2cc13`: the IC50 in experiment [2] worked out at 39.9 nM.
For the compound `COc1ncc2cc1NS(=O)(=O)c1cccc(c1)C(=O)NCCn1cc(cn1)-c1ncnc3ccc-2cc13`, in experiment [2], the IC50 was 16.5 nM.
As for `COc1ncc2cc1NS(=O)(=O)c1cccc(c1)C(=O)NCCn1cc(cn1)-c1cnc3ccc-2cn13`, the IC50 in experiment [1] is over 30000 nM; in experiment [2] it was 5790 nM.
Regarding `COc1ncc2cc1NS(=O)(=O)c1cccc(c1)C(=O)NCC1CCN(CC1)c1ncnc3ccc-2cc13`, the IC50 in experiment [2] came out at 23.4 nM.
`COc1ncc2cc1NS(=O)(=O)c1cccc(c1)C(=O)NCc1cncc(c1)-c1ccnc3ccc-2nc13`: the IC50 in experiment [1] is over 30000 nM; in experiment [2], 49 nM.
Consider `COc1ncc2cc1NS(=O)(=O)c1cccc(c1)C(=O)NCc1ccc(F)c(c1)-c1ccnc3ccc-2cc13`, for which, in experiment [2], the IC50 came out at 655 nM.
Turning to `COc1ncc2cc1NS(=O)(=O)c1cccc(c1)C(=O)NCc1cncc(c1)-c1cnn3ccc-2nc13`, the IC50 in experiment [2] was 67.6 nM.
Still for that read-out and setting: with `COc1ncc2cc1NS(=O)(=O)c1cccc(c1)C(=O)NCc1cncc(c1)-c1ccnc3ccc-2cc13` the figure was 0.3 nM.
The same measure, in the same setting: with `COc1ncc2cc1NS(=O)(=O)c1cccc(c1)C(=O)NCc1cccc(c1)-c1ccnc3ccc-2nc13` the figure was over 10000 nM.
The same measure, in the same setting: with `COc1ncc2cc1NS(=O)(=O)c1cccc(c1)C(=O)NCc1cccc(c1)-c1ncnc3sc-2cc13` the figure was 4.7 nM; with `COc1ncc2cc1NS(=O)(=O)c1cccc(c1)C(=O)NCCn1cc(cn1)-c1cnn3ccc-2nc13`, 66.3 nM.
As for `COc1ncc2cc1NS(=O)(=O)c1cccc(c1)C(=O)NCc1cncc(c1)-c1cnc3ccc-2nn13`, the IC50 in experiment [1] was over 30000 nM; in experiment [2], 16.7 nM; in experiment [3], 3 nM. For the same compound, the Ratio IC50 in experiment [4] was 5.5. Moreover, the EC50 in experiment [5] was found to be 99.4 nM.
